The results in this text go back to ChEMBL document CHEMBL5230165, “Synthesis of bis-furyl-pyrrolo[3,4-b]pyridin-5-ones via Ugi-Zhu reaction and in vitro activity assays against human SARS-CoV-2 and in silico studies on its main proteins” (RSC Med Chem, 2023).

Activity calls are given as the source filed them. No cut-off for these calls is given here. Where only a bound is given, the exact number is not on record here.

The nature of data set [1]: Cytotoxicity against African green monkey Vero E6 cells assessed as cell viability incubated for 48 hrs by crystal violet staining assay. The data set is classed as toxicity, cell-based, Vero C1008. To be noted: African green monkey (Chlorocebus sabaeus).
For the next data set, the system named is Vero C1008. Nature of the data set: Cytotoxicity against African green monkey Vero E6 cells assessed as reduction in cell viability at 100 uM incubated for 48 hrs by crystal violet staining assay. Format: toxicity, cell-based. The settings on record: chlorocebus sabaeus, vero c1008, 48 h. In short, it runs like this:
(§1)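 Vero E6 cells were seeded at 25 000 per well 24 h ahead in DMEM with 8% FBS at 37 °C and 5% CO2. Compounds were tested at 0.001–100 μM for 48 h, with a 0.5% DMSO vehicle control. Cells were fixed in formaldehyde and stained with crystal violet, the dye was released with 10% acetic acid, and A590 was read. Viability is relative to untreated medium. IC50 came from polynomial regression.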

A short description of data set [2]: Cytotoxicity against African green monkey Vero E6 cells assessed as cell viability upto 10 uM incubated for 48 hrs by crystal violet staining assay relative to control. To be noted: chlorocebus sabaeus, read-out: Activity. Format: toxicity, cell-based, Vero C1008. In short, it runs like this: as §1
The subject of data set [3] is SARS-CoV-2. Nature of the data set: Antiviral activity against SARS-CoV-2 infected in African green monkey Vero E6 cells assessed as inhibition of viral infection at 10 uM pre-infected with cells for 1 hrs followed by compound addition and measured after 24 hrs by crystal violet staining based plaque reduction assay. Format: functional. The settings on record: for Activity: Severe acute respiratory syndrome coronavirus 2.

For data set [4], the system named is SARS-CoV-2. The experiment in a line: Antiviral activity against SARS-CoV-2 infected in African green monkey Vero E6 cells assessed as inhibition of viral infection at 10 uM incubated for 1 hrs followed by compound washout and measured after 24 hrs by crystal violet staining based plaque assay relative to control. Format: functional. To be noted: Severe acute respiratory syndrome coronavirus 2, Vero C1008.

For the molecule `O=C1c2cc(N3CCOCC3)c(Cc3ccccc3)nc2C(c2ccoc2)N1Cc1ccco1` (stereo unspecified), in data set [1], the IC50 at 48 h came to 85.1 µM. Besides, the Activity entry in the data set with Vero C1008 is recorded as “Toxic”. Also, the viability at 48 h, up to 10 µM in data set [2] is at least 100%. Moreover, the inhibition at 10 µM with SARS-CoV-2 [3] (Severe acute respiratory syndrome coronavirus 2, Vero C1008) came out at 53%.
As to `O=C1c2cc(N3CCOCC3)c(Cc3ccccc3)nc2C(c2ccco2)N1CC1CCCO1` (stereo unspecified), in data set [1], the IC50 at 48 h was 76.9 µM. Further, in the data set on Vero C1008, the Activity result is given as “Toxic”. Further, the viability at 48 h, up to 10 µM in data set [2] is at least 100%.
With `O=C1c2cc(N3CCOCC3)c(Cc3ccc(O)cc3)nc2C(c2ccco2)N1Cc1ccco1` (stereo unspecified), the concentration for half-maximal inhibition (IC50) at 48 h in data set [1] worked out at 153 µM. In addition, in the data set on Vero C1008, the Activity entry is “Toxic”. The viability at 48 h, up to 10 µM in data set [2] was at least 100%. In the data set with SARS-CoV-2 [4], the inhibition at 10 µM is 77%. Moreover, the result with SARS-CoV-2 [3] was inactive.
Regarding `O=C1c2cc(N3CCOCC3)c(Cc3ccccc3)nc2C(C2CCCO2)N1Cc1ccco1` (stereo unspecified), the 50% inhibitory concentration (IC50) at 48 h in data set [1] was 612 µM. Besides, in data set [2], the viability at 48 h, up to 10 µM is at least 100%. The inhibition at 10 µM in the data set on SARS-CoV-2 [4] was 31.9%. In addition, the result in the data set on SARS-CoV-2 [3] was Active.
For the molecule `O=C1c2cc(N3CCOCC3)c(Cc3ccccc3)nc2C(c2ccoc2)N1CC1CCCO1` (stereo unspecified), the half-maximal inhibitory concentration (IC50) at 48 h in data set [1] was 290 µM. In the data set with Vero C1008, the Activity result is recorded as “Toxic”. In data set [2], the viability at 48 h, up to 10 µM was at least 100%. Further, the inhibition at 10 µM in the data set with SARS-CoV-2 [4] stood at 9.4%. Moreover, the result in the data set with SARS-CoV-2 [3] was inactive.
Taken in the same sequence, the figures for `O=C1c2cc(N3CCOCC3)c(Cc3ccccc3)nc2C(c2ccco2)N1Cc1ccco1` (stereo unspecified) were 276 µM, “Toxic”, at least 100%, 19.4% and “inactive”.
